# Results: ChEMBL document CHEMBL1157708, “Design, synthesis and primary activity assay of bi- or tri-peptide analogues with the scaffold l-arginine as amino-peptidase N/CD13 inhibitors” (Bioorg Med Chem, 2010)
# Where a SMILES comes first, the peptide text is derived from it. [ ]: non-standard residue; d: D form. The star is where a group is joined. Arg(NO2) = N=C(NCCC[C@H](N)C(=O)O)N[N+](=O)[O-]; Boc = CC(C)(C)OC(=O)*; Bz = O=C(c1ccccc1)*; NHOH = ON*
# How the values were obtained:
# Aminopeptidase N = target: T1, Aminopeptidase N (Sus scrofa, UniProt P15145); experiment: Inhibition of APN from pig kidney microsomes by spectrophotometry; assay type: tissue-based
# T1 sequence (P15145 whole entry): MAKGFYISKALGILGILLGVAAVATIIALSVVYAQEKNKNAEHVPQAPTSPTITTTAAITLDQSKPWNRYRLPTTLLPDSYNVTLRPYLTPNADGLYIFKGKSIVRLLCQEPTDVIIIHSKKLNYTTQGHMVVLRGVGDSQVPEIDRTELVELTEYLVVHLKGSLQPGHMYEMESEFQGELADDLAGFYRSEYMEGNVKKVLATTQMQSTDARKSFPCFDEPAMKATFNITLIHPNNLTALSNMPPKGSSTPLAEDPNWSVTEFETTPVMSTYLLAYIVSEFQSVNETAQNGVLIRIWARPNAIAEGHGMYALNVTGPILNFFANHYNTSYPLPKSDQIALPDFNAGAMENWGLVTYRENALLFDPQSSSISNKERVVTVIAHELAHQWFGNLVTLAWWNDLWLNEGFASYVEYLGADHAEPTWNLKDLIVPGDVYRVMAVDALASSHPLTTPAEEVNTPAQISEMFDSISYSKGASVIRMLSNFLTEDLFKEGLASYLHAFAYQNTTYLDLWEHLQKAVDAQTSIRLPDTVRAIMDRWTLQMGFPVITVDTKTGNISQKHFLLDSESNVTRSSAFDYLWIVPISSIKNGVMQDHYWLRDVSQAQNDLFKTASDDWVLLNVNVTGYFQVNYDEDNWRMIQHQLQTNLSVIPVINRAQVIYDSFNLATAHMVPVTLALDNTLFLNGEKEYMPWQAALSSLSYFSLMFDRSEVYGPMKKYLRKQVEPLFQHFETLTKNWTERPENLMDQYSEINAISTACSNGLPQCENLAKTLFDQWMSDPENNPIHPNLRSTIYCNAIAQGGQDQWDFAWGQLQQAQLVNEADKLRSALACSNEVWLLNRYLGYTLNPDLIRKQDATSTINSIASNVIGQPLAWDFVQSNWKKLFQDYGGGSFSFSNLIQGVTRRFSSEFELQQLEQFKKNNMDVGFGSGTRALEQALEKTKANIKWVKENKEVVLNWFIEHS
# [1] = target: 72 kDa type IV collagenase (Homo sapiens, UniProt P08253); experiment: Inhibition of MMP2 by spectrophotometry
# Sequence of 72 kDa type IV collagenase (P08253 whole entry): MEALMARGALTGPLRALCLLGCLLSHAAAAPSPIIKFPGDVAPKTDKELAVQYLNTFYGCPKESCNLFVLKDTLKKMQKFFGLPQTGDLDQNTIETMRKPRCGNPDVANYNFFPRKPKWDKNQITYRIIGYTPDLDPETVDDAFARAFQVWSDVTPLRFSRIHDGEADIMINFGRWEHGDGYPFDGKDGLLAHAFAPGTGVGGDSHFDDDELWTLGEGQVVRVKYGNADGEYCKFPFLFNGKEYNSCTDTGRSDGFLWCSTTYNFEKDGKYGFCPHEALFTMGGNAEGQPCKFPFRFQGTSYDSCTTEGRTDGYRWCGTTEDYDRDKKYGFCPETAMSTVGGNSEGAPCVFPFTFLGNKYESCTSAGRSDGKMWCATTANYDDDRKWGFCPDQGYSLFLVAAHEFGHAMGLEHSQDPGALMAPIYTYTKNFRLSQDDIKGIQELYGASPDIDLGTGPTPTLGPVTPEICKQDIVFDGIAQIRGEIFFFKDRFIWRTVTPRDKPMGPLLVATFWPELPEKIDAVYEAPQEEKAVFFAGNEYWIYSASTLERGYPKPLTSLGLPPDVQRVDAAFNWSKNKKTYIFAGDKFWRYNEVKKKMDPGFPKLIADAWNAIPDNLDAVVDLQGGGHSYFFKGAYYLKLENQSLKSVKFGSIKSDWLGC
# How it was run: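 Gelatinase A (MMP-2) with an in-house synthesized substrate and inhibitor, all in 50 mmol/L sodium borate pH 8.5, incubated 30 min at 37 °C. 0.03% TNBS then added and incubated a further 20 min. Absorbance read at 450 nm.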
SMILES,IC50 (Aminopeptidase N),IC50 [1]
CC(C)C[C@H](NC(=O)OC(C)(C)C)C(=O)N[C@@H](CCCNC(N)=N[N+](=O)[O-])C(=O)NO,334 µM,5.68 mM
CC(C)C[C@H](N)C(=O)N[C@@H](CCCNC(=N)N[N+](=O)[O-])C(=O)NO,–,5.31 mM
CSCCC[C@H](N)C(=O)N[C@@H](CCCNC(=N)N[N+](=O)[O-])C(=O)NO,–,4.2 mM
CC(C)C[C@H](NC(=O)c1ccc(Cl)cc1Cl)C(=O)N[C@@H](CCCNC(N)=N[N+](=O)[O-])C(=O)NO,7.2 µM,1.54 mM
N=C(NCCC[C@H](NC(=O)[C@H](Cc1ccccc1)NC(=O)c1ccc(Cl)cc1Cl)C(=O)NO)N[N+](=O)[O-],4.3 µM,8.14 mM
COc1ccc(C(=O)N[C@@H](C)C(=O)N[C@@H](CCCNC(N)=N[N+](=O)[O-])C(=O)NO)cc1,16.3 µM,8.97 mM
C[C@H](NC(=O)c1ccc(Cl)cc1Cl)C(=O)N[C@@H](CCCNC(N)=N[N+](=O)[O-])C(=O)NO,31.4 µM,1.76 mM
CC(C)[C@H](NC(=O)c1ccccc1I)C(=O)N[C@@H](CCCNC(N)=N[N+](=O)[O-])C(=O)NO,6.7 µM,1.78 mM
CC(C)C[C@H](NC(=O)c1ccccc1Cl)C(=O)N[C@@H](CCCNC(N)=N[N+](=O)[O-])C(=O)NO,4.8 µM,0.63 mM
CC(C)C[C@H](NC(=O)OC(C)(C)C)C(=O)N[C@@H](C)C(=O)N[C@@H](CCCNC(N)=N[N+](=O)[O-])C(=O)NO (Boc-Leu-Ala-[Arg(NO2)]-{NHOH}),39.5 µM,2.9 mM
CC(C)C[C@H](NC(=O)OC(C)(C)C)C(=O)NCC(=O)N[C@@H](CCCNC(N)=N[N+](=O)[O-])C(=O)NO (Boc-Leu-Gly-[Arg(NO2)]-{NHOH}),25.2 µM,2.98 mM
CSCC[C@H](NC(=O)OC(C)(C)C)C(=O)N[C@@H](CCCNC(=N)N[N+](=O)[O-])C(=O)NO (Boc-Met-[Arg(NO2)]-{NHOH}),132 µM,1.94 mM
CC(C)C[C@H](NC(=O)[C@H](Cc1ccccc1)NC(=O)OC(C)(C)C)C(=O)N[C@@H](CCCNC(=N)N[N+](=O)[O-])C(=O)NO (Boc-Phe-Leu-[Arg(NO2)]-{NHOH}),8.4 µM,0.407 mM
CC(C)[C@H](NC(=O)[C@H](Cc1ccccc1)NC(=O)OC(C)(C)C)C(=O)N[C@@H](CCCNC(=N)N[N+](=O)[O-])C(=O)NO (Boc-Phe-Val-[Arg(NO2)]-{NHOH}),33.1 µM,0.447 mM
CC(C)(C)OC(=O)N1CCC[C@H]1C(=O)N[C@@H](Cc1ccccc1)C(=O)N[C@@H](CCCNC(=N)N[N+](=O)[O-])C(=O)NO (Boc-Pro-Phe-[Arg(NO2)]-{NHOH}),1340 µM,7.9 mM
CC(C)(C)OC(=O)N1CCC[C@H]1C(=O)N1CCC[C@H]1C(=O)N[C@@H](CCCNC(=N)N[N+](=O)[O-])C(=O)NO (Boc-Pro-Pro-[Arg(NO2)]-{NHOH}),42.1 µM,8.36 mM
CC(C)(C)OC(=O)N1CCC[C@H]1C(=O)N[C@@H](Cc1ccc(O)cc1)C(=O)N[C@@H](CCCNC(=N)N[N+](=O)[O-])C(=O)NO (Boc-Pro-Tyr-[Arg(NO2)]-{NHOH}),436 µM,4.52 mM
CC(C)[C@H](NC(=O)OC(C)(C)C)C(=O)N[C@@H](CCCNC(N)=N[N+](=O)[O-])C(=O)NO (Boc-Val-[Arg(NO2)]-{NHOH}),201 µM,3.46 mM
N=C(NCCC[C@H](NC(=O)[C@H](Cc1ccccc1)NC(=O)c1ccccc1)C(=O)NO)N[N+](=O)[O-] (Bz-Phe-[Arg(NO2)]-{NHOH}),4.2 µM,1.65 mM
CC(C)C[C@H](N)C(=O)N[C@@H](C)C(=O)N[C@@H](CCCNC(N)=N[N+](=O)[O-])C(=O)NO (H-Leu-Ala-[Arg(NO2)]-{NHOH}),–,1.71 mM
CC(C)C[C@H](N)C(=O)NCC(=O)N[C@@H](CCCNC(N)=N[N+](=O)[O-])C(=O)NO (H-Leu-Gly-[Arg(NO2)]-{NHOH}),–,3.63 mM
CC(C)C[C@H](NC(=O)[C@@H](N)Cc1ccccc1)C(=O)N[C@@H](CCCNC(=N)N[N+](=O)[O-])C(=O)NO (H-Phe-Leu-[Arg(NO2)]-{NHOH}),–,0.514 mM
CC(C)[C@H](NC(=O)[C@@H](N)Cc1ccccc1)C(=O)N[C@@H](CCCNC(N)=N[N+](=O)[O-])C(=O)NO (H-Phe-Val-[Arg(NO2)]-{NHOH}),98.6 µM,3.16 mM
NC(=N[N+](=O)[O-])NCCC[C@H](NC(=O)[C@H](Cc1ccccc1)NC(=O)[C@@H]1CCCN1)C(=O)NO (H-Pro-Phe-[Arg(NO2)]-{NHOH}),364 µM,8.05 mM
N=C(NCCC[C@H](NC(=O)[C@@H]1CCCN1C(=O)[C@@H]1CCCN1)C(=O)NO)N[N+](=O)[O-] (H-Pro-Pro-[Arg(NO2)]-{NHOH}),65.2 µM,8.61 mM
N=C(NCCC[C@H](NC(=O)[C@H](Cc1ccc(O)cc1)NC(=O)[C@@H]1CCCN1)C(=O)NO)N[N+](=O)[O-] (H-Pro-Tyr-[Arg(NO2)]-{NHOH}),248 µM,7.59 mM
CC(C)[C@H](N)C(=O)N[C@@H](CCCNC(N)=N[N+](=O)[O-])C(=O)NO (H-Val-[Arg(NO2)]-{NHOH}),–,0.428 mM
CC(C)C[C@H](NC(=O)[C@@H](O)[C@H](N)Cc1ccccc1)C(=O)O [UBENIMEX],–,0.253 mM
